Results from different studies.
Lines come from different studies, so protocols differ.
Nectin-4: Nectin-4 (Homo sapiens, UniProt Q96NY8)
PFF0160c E182D: Dihydroorotate dehydrogenase (quinone), mitochondrial (PFF0160c, Plasmodium falciparum, UniProt Q08210, E182D)
Oprm1: Mu-type opioid receptor (Oprm1, Mus musculus, UniProt P42866)
SIGMAR1: Sigma non-opioid intracellular receptor 1 (SIGMAR1, Homo sapiens, UniProt Q99720)
PFF0160c: Dihydroorotate dehydrogenase (quinone), mitochondrial (PFF0160c, Plasmodium falciparum, UniProt Q08210)

SMILES	target	observed	mode	technique	quantity	value
CCCC[C@@H]1NC(=O)[C@H](Cc2ccc(O)cc2)NC(=O)[C@@H]2CCCN2C(=O)[C@H](CC(=O)O)NC(=O)[C@H](C)NC(=O)[C@H](Cc2ccccc2)NC(=O)[C@@H]2CSCCC(=O)N3CN(CN(C3)C(=O)CCSC[C@@H](C(=O)N[C@@H](C)C(N)=O)NC1=O)C(=O)CCSC[C@H](NC(=O)[C@H](C)NC(C)=O)C(=O)N[C@@H]([C@@H](C)CC)C(=O)N[C@@H](CCC(=O)O)C(=O)N[C@@H](CCC(=O)O)C(=O)N[C@H](CCCCNC(=O)CCc1cn(CCOCCOCCOCCOCCOCCC(=O)N[C@H]3CSCCC(=O)N4CN5CN(C4)C(=O)CCSC[C@H](NC(=O)[C@@H](CC(=O)O)NC(=O)[C@H](Cc4cccc6ccccc46)NC(=O)[C@@H]4CCCN4C3=O)C(=O)N[C@@H](CCSC)C(=O)N[C@@H](CCCCNC(=N)N)C(=O)N[C@@H](CC(=O)O)C(=O)N[C@@H](Cc3c[nH]c4ccccc34)C(=O)N[C@@H](CO)C(=O)N[C@@H]([C@@H](C)O)C(=O)N3CCC[C@H]3C(=O)N3C[C@H](O)C[C@H]3C(=O)N[C@@H](Cc3c[nH]c4ccccc34)C(=O)N[C@H](C(N)=O)CSCCC5=O)nn1)C(=O)N[C@@H](CCC(N)=O)C(=O)N[C@@H](Cc1ccc(O)cc1)C(=O)N2	Nectin-4	binding		SPR	Kd	2.2 nM
CCn1cc(C(=O)NC2CCNCC2)n(Cc2ccccc2)c1=O	PFF0160c E182D	enzyme activity	inhibitor	absorbance	IC50	8940 nM
O=C(N[C@@H]1C=C[C@@]2(O)[C@H]3Cc4ccc(O)c5c4[C@@]2(CCN3CC2CC2)[C@H]1O5)c1c[nH]c2ncccc12	Oprm1	ligand displacement		radioligand	Ki	0.28 nM
COC(=O)C1(c2ccc(C)cc2)CC1CN1CCC(O)(c2ccccc2)CC1 (centres unmarked)	SIGMAR1	ligand displacement		radioligand	Ki	18.7 nM
CC(CNCc1cn(Cc2cc(Br)cc(Br)c2)c2ccccc12)CNc1cc(=O)c2ccccc2[nH]1 (centres unmarked)	PFF0160c	enzyme activity	inhibitor	absorbance	IC50	2720 nM
CCCC[C@@H]1NC(=O)[C@H](Cc2ccc(O)cc2)NC(=O)[C@@H]2CCCN2C(=O)[C@H](CC(=O)O)NC(=O)[C@H](C)NC(=O)[C@H](Cc2ccccc2)NC(=O)[C@@H]2CSCCC(=O)N3CN(CN(C3)C(=O)CCSC[C@@H](C(=O)N[C@@H](CNC(=O)CCc3cn(CCOCCOCCOCCOCCOCCOCCOCCOCCOCCOCCNC(=O)N[C@H]4CSCCC(=O)N5CN6CN(C5)C(=O)CCSC[C@H](NC(=O)[C@@H](CC(=O)O)NC(=O)[C@H](Cc5cccc7ccccc57)NC(=O)[C@@H]5CCCN5C4=O)C(=O)N[C@@H](CCSC)C(=O)N[C@@H](CCCCNC(=N)N)C(=O)N[C@@H](CC(=O)O)C(=O)N[C@@H](Cc4c[nH]c5ccccc45)C(=O)N[C@@H](CO)C(=O)N[C@@H]([C@@H](C)O)C(=O)N4CCC[C@H]4C(=O)N4C[C@H](O)C[C@H]4C(=O)N[C@@H](Cc4c[nH]c5ccccc45)C(=O)N[C@H](C(N)=O)CSCCC6=O)nn3)C(N)=O)NC1=O)C(=O)CCSC[C@H](NC(=O)[C@H](C)NC(C)=O)C(=O)N[C@@H]([C@@H](C)CC)C(=O)N[C@@H](CCC(=O)O)C(=O)N[C@@H](CCC(=O)O)C(=O)NCC(=O)N[C@@H](CCC(N)=O)C(=O)N[C@@H](Cc1ccc(O)cc1)C(=O)N2	Nectin-4	binding		SPR	Kd	1.7 nM
O=C(N[C@H]1C=C[C@@]2(O)[C@H]3Cc4ccc(O)c5c4[C@@]2(CCN3CC2CC2)[C@H]1O5)c1c[nH]c2ccncc12	Oprm1	ligand displacement		radioligand	Ki	0.7 nM
CSc1nc2nc(C)c(Cc3cccc(C(F)(F)F)c3)c(C)n2n1	PFF0160c E182D	enzyme activity	inhibitor	absorbance	IC50	> 10000 nM
CCCC[C@@H]1NC(=O)[C@H](Cc2ccc(O)cc2)NC(=O)[C@@H]2CCCN2C(=O)[C@H](CC(=O)O)NC(=O)[C@H](C)NC(=O)[C@H](Cc2ccccc2)NC(=O)[C@@H]2CSCCC(=O)N3CN(CN(C3)C(=O)CCSC[C@@H](C(=O)N[C@@H](CNC(=O)CCc3cn(CCOCCOCCOCCOCCOCCOCCOCCOCCOCCOCCOCCOCCOCCOCCOCCOCCOCCOCCOCCOCCOCCOCCOCCNC(=O)N[C@H]4CSCCC(=O)N5CN6CN(C5)C(=O)CCSC[C@H](NC(=O)[C@@H](CC(=O)O)NC(=O)[C@H](Cc5cccc7ccccc57)NC(=O)[C@@H]5CCCN5C4=O)C(=O)N[C@@H](CCSC)C(=O)N[C@@H](CCCCNC(=N)N)C(=O)N[C@@H](CC(=O)O)C(=O)N[C@@H](Cc4c[nH]c5ccccc45)C(=O)N[C@@H](CO)C(=O)N[C@@H]([C@@H](C)O)C(=O)N4CCC[C@H]4C(=O)N4C[C@H](O)C[C@H]4C(=O)N[C@@H](Cc4c[nH]c5ccccc45)C(=O)N[C@H](C(N)=O)CSCCC6=O)nn3)C(N)=O)NC1=O)C(=O)CCSC[C@H](NC(=O)[C@H](C)NC(C)=O)C(=O)N[C@@H]([C@@H](C)CC)C(=O)N[C@@H](CCC(=O)O)C(=O)N[C@@H](CCC(=O)O)C(=O)NCC(=O)N[C@@H](CCC(N)=O)C(=O)N[C@@H](Cc1ccc(O)cc1)C(=O)N2	Nectin-4	binding		SPR	Kd	1.8 nM
CC(C)C(NC(=O)Cc1cccc2ccccc12)C(=O)Nc1cccc(C#N)c1 (centres unmarked)	PFF0160c	enzyme activity	inhibitor	absorbance	IC50	1550 nM
O=C(N[C@@H]1C=C[C@@]2(O)[C@H]3Cc4ccc(O)c5c4[C@@]2(CCN3CC2CC2)[C@H]1O5)c1n[nH]c2ccccc12	Oprm1	ligand displacement		radioligand	Ki	0.32 nM
CCCCN(C)CC#Cc1ccc2[nH]c(C)c(Cl)c(=O)c2c1	PFF0160c	enzyme activity	inhibitor	absorbance	IC50	4550 nM
CCCC[C@@H]1NC(=O)[C@H](Cc2ccc(O)cc2)NC(=O)[C@@H]2CCCN2C(=O)[C@H](CC(=O)O)NC(=O)[C@H](C)NC(=O)[C@H](Cc2ccccc2)NC(=O)[C@@H]2CSCCC(=O)N3CN(CN(C3)C(=O)CCSC[C@H](NC(C)=O)C(=O)N[C@@H](CC(C)(C)C)C(=O)N3CCC[C@H]3C(=O)N[C@@H](CCC(=O)O)C(=O)N[C@H](CCCCNC(=O)CCc3cn(CCOCCOCCOCCOCCOCCC(=O)N[C@H]4CSCCC(=O)N5CN6CN(C5)C(=O)CCSC[C@H](NC(=O)[C@@H](CC(=O)O)NC(=O)[C@H](Cc5cccc7ccccc57)NC(=O)[C@@H]5CCCN5C4=O)C(=O)N[C@@H](CCSC)C(=O)N[C@@H](CCCCNC(=N)N)C(=O)N[C@@H](CC(=O)O)C(=O)N[C@@H](Cc4c[nH]c5ccccc45)C(=O)N[C@@H](CO)C(=O)N[C@@H]([C@@H](C)O)C(=O)N4CCC[C@H]4C(=O)N4C[C@H](O)C[C@H]4C(=O)N[C@@H](Cc4c[nH]c5ccccc45)C(=O)N[C@H](C(N)=O)CSCCC6=O)nn3)C(=O)N3CCC[C@H]3C(=O)N[C@@H](Cc3ccc(O)cc3)C(=O)N2)C(=O)CCSC[C@@H](C(N)=O)NC1=O	Nectin-4	binding		SPR	Kd	2 nM
COc1cc2nc(N3CCCN(C)CC3)nc(NC3CCN(Cc4ccccc4)CC3)c2cc1OC	SIGMAR1	ligand displacement		radioligand	Ki	> 10000 nM
O=C(N[C@H]1C=C[C@@]2(O)[C@H]3Cc4ccc(O)c5c4[C@@]2(CCN3CC2CC2)[C@H]1O5)c1c[nH]c2cnccc12	Oprm1	ligand displacement		radioligand	Ki	1.16 nM
Cc1nccn1CC1CCc2c(c3ccccc3n2C)C1=O (centres unmarked)	SIGMAR1	ligand displacement		radioligand	Ki	6510 nM
CCCC[C@@H]1NC(=O)[C@H](Cc2ccc(O)cc2)NC(=O)[C@@H]2CCCN2C(=O)[C@H](CC(=O)O)NC(=O)[C@H](C)NC(=O)[C@H](Cc2ccccc2)NC(=O)[C@@H]2CSCCC(=O)N3CN(CN(C3)C(=O)CCSC[C@@H](C(=O)N[C@@H](CNC(=O)CCOCCOCCOCCOCCOCCn3cc(CCC(=O)N[C@H]4CSCCC(=O)N5CN6CN(C5)C(=O)CCSC[C@H](NC(=O)[C@@H](CC(=O)O)NC(=O)[C@H](Cc5cccc7ccccc57)NC(=O)[C@@H]5CCCN5C4=O)C(=O)N[C@@H](CCSC)C(=O)N[C@@H](CCCCNC(=N)N)C(=O)N[C@@H](CC(=O)O)C(=O)N[C@@H](Cc4c[nH]c5ccccc45)C(=O)N[C@@H](CO)C(=O)N[C@@H]([C@@H](C)O)C(=O)N4CCC[C@H]4C(=O)N4C[C@H](O)C[C@H]4C(=O)N[C@@H](Cc4c[nH]c5ccccc45)C(=O)N[C@H](C(N)=O)CSCCC6=O)nn3)C(N)=O)NC1=O)C(=O)CCSC[C@H](NC(C)=O)C(=O)N[C@@H](CC(C)(C)C)C(=O)N1CCC[C@H]1C(=O)N[C@@H](CCC(=O)O)C(=O)N[C@H](C)C(=O)N1CCC[C@H]1C(=O)N[C@@H](Cc1ccc(O)cc1)C(=O)N2	Nectin-4	binding		SPR	Kd	1.1 nM
